# Source: PubChem BioAssay
# In the library only some 3.9% were active in any assay of this set; here they are far more common.
# XBP1 UPR activ: activators of adaptive XBP1 UPR arm, primary screen, cell-based, CHO-XBP1 luciferase reporter, luminescence, uHTS. IRE1-XBP1 UPR activation; percent of tunicamycin response, DMSO as zero. activation, % at 20 µM. 330,000 compounds, 0.33% hits. AID 463104, 2010;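 active = versus positive control, 20 µM dose yields 30% or more activation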;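 note: 100% = tunicamycin at 10 µg/mL and 0% = DMSO only wells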
#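 Signal: luciferase luminescence; Assay system: CHO-XBP1 luciferase reporter cells; Amount: one thousand reporter cells per well; Dosing: 20 µM single concentration, DMSO 1%; Benchmarks: high control tunicamycin 10 µg/mL final, low control DMSO vehicle only; Schedule: 6 h compound exposure at 37 °C, 5% CO2; Evaluation: percent activation relative to tunicamycin reference.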
# CHOP UPR activ: activators of apoptotic CHOP UPR arm, primary screen, cell-based, CHO-CHOP luciferase reporter, luminescence, uHTS; UPR activation; percent of tunicamycin response over DMSO baseline; activation, % at 10 µM; 330,000 compounds, 0.34% hits; AID 449763, 2010;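 active = at 10 µM dose, activation of 40% or more, normalized to positive control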;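 note: 100% = tunicamycin at 10 µg/mL and 0% = DMSO alone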
#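 Test system: CHO CHOP reporter cells. Input: 500 CHO-CHOP cells per well. Medium: F12 with 10% FBS. Technique: luciferase luminescence. Measure: percent activation relative to tunicamycin control. Dosing: 10 µM compound, 0.5% DMSO. Timing: 16-18 h cell attachment, then 6 h compound exposure, 37 °C.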
# TIM10 inh: growth inhibitors of isogenic TIM10 control yeast, primary screen, counter-screen for tim10-1 yeast inhibitor project, luminescence, uHTS; 330,000 compounds, 1.4% hits; inhibition, % at 10 µM; S. cerevisiae TIM10 strain growth, BacTiter-Glo luminescence, 24 h; AID 463195, 2010;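 active = inhibition of 40% or more at the single tested concentration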;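 note: wild-type TIM10 isogenic control strain grown at permissive 25 °C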
# tim10-1 inh: growth inhibitors of tim10-1 mutant yeast, primary screen, luminescence, uHTS. AID 463190, 2010. 330,000 compounds, 2.2% hits. inhibition, % at 20 µM. S. cerevisiae tim10-1 ts strain growth, BacTiter-Glo, 24 h;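 active = inhibition of at least 40%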;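 note: mutant grown at 25 °C; 0% = DMSO wells with yeast and 100% = wells holding no yeast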
# tim23-1 inh: growth inhibitors of tim23-1 mutant yeast, primary screen, luminescence, uHTS | 330,000 compounds, 1.3% hits | inhibition, % at 20 µM | S. cerevisiae tim23-1 growth, BacTiter-Glo luminescence, 24 h | AID 463212, 2010;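 active = growth inhibition of the mutant yeast at or above 50%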;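 note: temperature-sensitive mutant grown at 25 °C; plate controls were DMSO-treated mutant yeast for no effect and medium wells lacking yeast for full effect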
# UPR CHOP confirm: activators of apoptotic CHOP UPR arm, confirmation, cell-based, CHO-CHOP luciferase reporter, single concentration; activation, % at 10 µM; shares compounds with CHOP UPR activ; 1,000 compounds, 64% hits; CHO-CHOP cells, CHOP-luciferase reporter luminescence; percent of tunicamycin response, DMSO as zero; in the data active = activation above about 33%;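 note: 0% = DMSO wells and 100% = tunicamycin 10 µg/mL wells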
# UPR XBP1 confirm: IRE1-XBP1 UPR arm activators, confirmation, cell-based, CHO-XBP1 luciferase reporter, luminescence, single concentration | shares compounds with XBP1 UPR activ | activation, % at 20 µM | 1,000 compounds, 63% hits | AID 485299, 2010;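 active = reporter signal at least 30% of the positive control's activation in two or more of four replicate wells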;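 note: plate controls were DMSO negative control for no effect and tunicamycin 10 µg/mL positive control for full effect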
# tim10-1 conf: growth inhibitors of tim10-1 mutant yeast, confirmation, single concentration, luminescence, S. cerevisiae | S. cerevisiae tim10-1 ts strain growth, BacTiter-Glo, 24 h | 7,400 compounds, 56% hits | shares compounds with tim10-1 inh | inhibition, % at 20 µM;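 active = inhibition of yeast growth at or above a set limit in either of two repeat tests at 20 µM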;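 note: tim10-1 mutant grown at permissive 25 °C to find synthetic lethal compounds; 0% = DMSO yeast wells and 100% = medium wells without yeast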
# tim10 confirm: growth inhibitors of wild-type TIM10 yeast, confirmation, counter-screen for tim10-1 synthetic lethality project, single concentration, luminescence, S. cerevisiae; shares compounds with TIM10 inh; S. cerevisiae tim10 strain growth, BacTiter-Glo luminescence, 24 h; inhibition, % at 10 µM; 4,600 compounds, 63% hits; AID 463215, 2010;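 active = inhibition of yeast growth at or above a set limit in either of two replicates at 10 µM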;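 note: this counterscreen used the strain with wild-type TIM10; 0% = yeast with DMSO and 100% = medium wells lacking yeast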
# An asterisk follows results filed as active; · = not tested or not shown.
SMILES,XBP1 UPR activ,CHOP UPR activ,TIM10 inh,tim10-1 inh,tim23-1 inh,UPR CHOP confirm,tim10 confirm,others
Cc1nc(NC(=O)/C=C/c2ccccc2)n[nH]1,-1,44*,61*,60*,44,35*,53*,tim10-1 conf=59*
O=C(NCc1ccco1)c1sc(=S)n2c1[nH]c(=O)c1ccccc12,-3,1,13,23,37,·,·,
O=CC1=C(c2ccccc2)Oc2ccccc2O1,37*,67*,78*,22,23,72*,79*,UPR XBP1 confirm=33*
COc1ccc(C(=O)CCC(=O)Nc2cc(Cl)c(O)c(Cl)c2)cc1,2,1,-13,-8,3,·,·,
O=C1/C(=C/c2ccccc2[N+](=O)[O-])COc2ccccc21,-1,173*,79*,25,-37,85*,89*,
COc1ccc(C(=O)NC(=S)N2CCNC(=O)C2)cc1Br,1,2,-12,0,16,·,·,
C=CCOc1ccc(/C=C/C(=O)OCC(=O)NCC(=O)Nc2c(C)cc(C)cc2C)cc1,-2,3,12,19,21,·,·,
O=C(NNC(=O)c1ccccc1F)c1cccc(S(=O)(=O)N2CCc3ccccc32)c1,-2,2,9,9,20,·,·,
CCCCn1c(N)c(N(CC)C(=O)c2ccc([N+](=O)[O-])c(C)c2)c(=O)[nH]c1=O,0,0,-3,19,29,·,·,
Cc1cc(C)n(-c2nc(NC(C)(C)C)nc(NC(C)(C)C)n2)n1,9,108*,45*,35,42,45*,43*,
Cc1ccc(C(=O)Cn2c(C(=O)/C=C/c3ccccc3)nc3ccccc32)cc1,32*,249*,43*,38,30,325*,33*,UPR XBP1 confirm=46*
Cc1cc(C(=O)CCl)c(C)n1Cc1ccco1,-1,99*,46*,38,34,236*,34*,
O=C(/C=C/c1c(F)cccc1Cl)c1ccc(O)cc1,-3,60*,74*,-151,-35,2,62*,
O=C(NC1CCCC1)C(c1ccc(F)cc1)N(Cc1ccc(Cl)cc1)C(=O)CCl (configuration not stated),2,149*,42*,32,46,70*,43*,
CCN(CC(=O)NC1CCS(=O)(=O)C1)S(=O)(=O)c1ccc(Br)cc1 (configuration not stated),-3,1,-4,16,9,·,·,
O=C(/C=C/c1ccccc1)NC(=S)Nc1ccc(N2CCOCC2)cc1,-1,1,20,11,4,·,·,
COc1ccc(Cn2c(SCc3ccc(C)cc3)nc3cc(OC)c(OC)cc3c2=N)cc1Cl,32*,88*,62*,90*,42,39*,-6,UPR XBP1 confirm=7;tim10-1 conf=87*
Cc1ccc(C(=O)OCC(=O)NC(=O)c2ccccc2)o1,-2,2,-5,4,8,·,·,
C[C@]12c3[nH]c4ccccc4c3CCN1C(=O)C(CC(=O)NCCN1CCOCC1)C[C@@H]2C(=O)N1CCCCC1 (some centres not stated),-3,0,4,-7,-6,·,·,
CC(C)Cc1nc2oc3c(N4CCN(CCO)CC4)ncnc3c2c2c1CCCC2,6,44*,44*,52*,33,-1,20,tim10-1 conf=37*
O=C(NC1CCCC1)C(c1ccc(Cl)cc1)N(Cc1ccc(F)cc1)C(=O)CCl (configuration not stated),8,113*,47*,49*,46,88*,-1,tim10-1 conf=40*
Cc1ccc(S(=O)(=O)N2CCN(Cc3ccccc3C(F)(F)F)CC2)cc1,1,-3,-11,13,16,·,·,
CN1CCCN(C(=O)CNC(=O)c2ccc(Cl)cc2Cl)CC1,2,1,-9,-11,-6,·,·,
O=c1c2c3c(sc2ncn1/N=C/c1ccc([N+](=O)[O-])o1)CCCC3,-9,213*,69*,-21,-79,195*,96*,
COc1ccccc1N1CCN(Cc2ccc(O)c3ncccc23)CC1,18,113*,50*,42*,31,97*,35*,tim10-1 conf=23
SMILES,XBP1 UPR activ,CHOP UPR activ,TIM10 inh,tim10-1 inh,tim23-1 inh,UPR CHOP confirm,tim10 confirm,others
O=C1CC(c2cccc(Cl)c2)CC(O)=C1C=Nc1cccc(Cl)c1 (configuration not stated),0,52*,79*,15,-13,3,80*,
CN(C1CCCCC1)S(=O)(=O)c1cccc2nsnc12,-5,1,-9,15,22,·,·,
O=C(N/N=C/c1ccccn1)c1cc(-c2ccc(Cl)cc2)nc2ccccc12,-2,264*,47*,19,42,290*,50*,
CC1Cc2ccccc2N1C(=O)c1ccc(F)c(S(=O)(=O)N2CCOCC2)c1 (configuration not stated),-3,-1,-2,6,24,·,·,
CCOC(=O)c1c(S(=O)(=O)NCC(=O)Nc2ccc(F)cc2)c(C)n(C)c1C,-2,0,7,3,-9,·,·,
CCCN(CC1CC1)C(=S)NC(=O)C1CC1,-2,-3,-2,7,7,·,·,
O=C(COC(=O)c1cccnc1Cl)Nc1cc(S(=O)(=O)N2CCCCCC2)ccc1Cl,-1,0,9,-6,-2,·,·,
COc1ccccc1OCC(=O)Nc1ccc(S(=O)(=O)N2CCCCCC2)cc1,1,-2,31,31,31,·,·,
O=C(/C=C/c1ccc(O)c(O)c1)c1ccccc1O,5,93*,42*,33,27,81*,11,
COc1ccc(N(CC(=O)Nc2cc(C)ccc2C)S(=O)(=O)c2c(C)[nH]c(=O)[nH]c2=O)cc1,-4,0,2,-8,-5,·,·,
CC(C)(C)c1ccc(/C=C(\c2nc3ccccc3[nH]2)S(=O)(=O)c2ccccc2)cc1,11,56*,47*,26,46,71*,33*,
